Records with an inconclusive call do not appear.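 How the source made its calls, unless noted: active means RAM network inhibition above 8.4% in each of two replicates, 3 SD over the compound average; inconclusive means above 8.4% inhibition in only one replicate; inactive means 8.4% inhibition or less in each replicate.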
Key:
[1] = S. cerevisiae growth inhibition in permissive medium (OD615), pilot counter-assay for S. cerevisiae lifespan shortening project, permissive growth control (AID 705;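 active means growth inhibition above 25% in both replicates, a cutoff set 3 SD above the mean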); details: OD615, 24 h, at 10 µM, hits give high values
Method in brief: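 Timing: 24 h exposure, 30 °C / Material: Saccharomyces cerevisiae strain carrying genetically modified DeaD replicative-lifespan system / Signal: OD at 615 nm / Compound: 10 µM single dose, 0.25% DMSO / Medium: SC raffinose/galactose permissive medium / Evaluation: reduction in yeast growth (OD615)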

[2] = S. cerevisiae growth inhibition in restrictive medium, OD615, pilot screen, restrictive growth control, yeast lifespan reduction project (AID 706;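 active means growth inhibition above a set limit, 3 SD over mean compound inhibition, in both replicates, cut at about 43% in these data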;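 further: modified DeaD lifespan yeast strain shifted to restrictive glucose medium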); details: OD615, 48 h, at 10 µM, hits give high values
Method in brief: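 System: Engineered S. cerevisiae DeaD strain | Detection: OD615 | Buffer or medium: CSMM-D glucose medium | Doses: 10 µM compound, 0.25% DMSO | Timing: 4 h pre-growth plus 48 h compound exposure, 30 °C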

[3] = doxorubicin toxicity protection in MRP-1 cells – H69AR cells, CellTiter-Glo, duplicate, MRP-1 activator project, pilot screen (AID 807;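 active means viability increase at or above a cutoff of the median across tested compounds plus 3 SD, cut at about 8.5% in these data, passing the limit was not always enough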;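 further: compound pretreatment 18-22 h then 72 h combined with doxorubicin; 0% = doxorubicin alone and 100% = vehicle without doxorubicin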); details: H69AR viability with doxorubicin, CellTiter-Glo luminescence; at 10 µM; hits give high values
[4] = viability of HCT116 without oncogenic beta-catenin – human colon tumor cells, pilot screen (AID 823;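 active means cell viability at or below a set limit in both duplicate runs, the limit being the all-compound median minus 4 SD, cut at about 23% in these data, passing the limit was not always enough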;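 further: 0% = wells killed by 20 µM Hyamine and 100% = untreated DMSO cell wells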); details: HCT116 beta-catenin knockout viability, CellTiter-Glo, 60 h; at 10 µM; hits give low values
[5] = viability of PTEN-null HCT116 cells – cell-based, HCT116 clonal line, CellTiter-Glo, pilot screen (AID 824;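 active means viability at or below 27.92% in each of two runs, the all-compound median minus 4 SD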;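 further: 0% = 20 µM Hyamine control and 100% = vehicle cell control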); details: HCT116 PTEN-deleted viability, 60 h, at 10 µM, hits give low values
[6] = RAM pathway blockade in budding yeast – dse1pr::URA3 reporter, 5-FOA selection, pilot screen (AID 869;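 active means inhibition over a set limit, the all-compound mean plus 3 SD, in both replicate runs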;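 further: 0% = DMSO wells with no growth and 100% = 10 µM 1-NA-PP1 with full growth; RAM network block rescues cells from 5-FOA so hits raise OD615 growth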); details: S. cerevisiae dse1pr::URA3 5-FOA growth, OD615, 2 d; at 10 µM; hits give high values; strain carries analog-sensitive mutant Cbk1 kinase
[7] = RAM signaling pathway blockade in yeast – S. cerevisiae, Pdr1DBD-CYC8 efflux-inhibited sensitized strain, primary screen (AID 1298);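 further: 0% = DMSO untreated cells without growth and 100% = 10 µM 1-NA-PP1 full growth; higher means more yeast growth rescued from 5-FOA killing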; details: S. cerevisiae cbk1-as DSE1-URA3 strain, 5-FOA growth OD615, 2 d; at 50 µM; hits give high values

CC(NS(=O)(=O)c1ccc(Br)cc1)C(c1cccs1)N1CCN(C)CC1 (stereo not drawn)
inactive: growth inhibition [1] -5.18% | growth inhibition [2] 3.13% | viability increase [3] -2.85% | viability [4] 78.2% | viability [5] 84.2% | inhibition [6] 0.53% | RAM network inhibition [7] 0.88%

O=C(c1cc2ccccc2cc1OCC(O)CN1CCCCC1)N1CCCCC1 (stereo not drawn)
inactive: growth inhibition [1] 2.48% | growth inhibition [2] 0.51% | viability increase [3] -4.18% | viability [4] 86.6% | viability [5] 83.5% | inhibition [6] 0.285% | RAM network inhibition [7] -0.89%

CCOC(=O)c1c(/N=C/N(C)C)sc(C(=O)OC)c1C
inactive: growth inhibition [1] -5.39% | growth inhibition [2] 3.21% | viability increase [3] -4.56% | viability [4] 91.1% | viability [5] 89.6% | inhibition [6] 0.78% | RAM network inhibition [7] 1.45%

CCOC(=O)Cn1c(=O)oc2cc(S(=O)(=O)Nc3cccc(C)c3)ccc21
inactive: growth inhibition [1] -5.58% | growth inhibition [2] -22.1% | viability increase [3] -0.66% | viability [4] 65.5% | viability [5] 79% | inhibition [6] 1% | RAM network inhibition [7] 2.63%

CCOC(=O)N1CCN(C(=O)c2cnn3ccccc23)CC1
inactive: growth inhibition [1] -9.02% | growth inhibition [2] -2.02% | viability increase [3] -1.3% | viability [4] 103% | viability [5] 100% | inhibition [6] 4.82% | RAM network inhibition [7] -1.68%

O=C1c2oc3ccccc3c(=O)c2C(c2cccc(O)c2)N1CCCN1CCOCC1 (stereo not drawn)
inactive: growth inhibition [1] -8.79% | growth inhibition [2] -7.73% | viability increase [3] -0.83% | viability [4] 102% | viability [5] 102% | inhibition [6] 0.37% | RAM network inhibition [7] 2.79%

O=C(CSc1nc(-c2ccco2)cc(C(F)(F)F)n1)NC1CCCC1
inactive: growth inhibition [1] -9.81% | growth inhibition [2] 5.25% | viability increase [3] -0.46% | viability [4] 89.3% | viability [5] 89.5% | inhibition [6] 0.995% | RAM network inhibition [7] 1%

O=C(C1CCCN1S(=O)(=O)c1cccc2cccnc12)N1CCc2ccccc2C1 (stereo not drawn)
inactive: growth inhibition [1] -8.21% | growth inhibition [2] -13.1% | viability increase [3] -1.96% | viability [4] 92.3% | viability [5] 86.7% | inhibition [6] 0.745% | RAM network inhibition [7] 0.84%

O=C(CC1Oc2ccccc2NC1=O)NC1CC1 (stereo not drawn)
inactive: growth inhibition [1] -1.45% | growth inhibition [2] -2.85% | viability increase [3] 0.91% | viability [4] 108% | viability [5] 93.5% | inhibition [6] 3.03% | RAM network inhibition [7] -0.05%

O=C(COC(=O)c1ccc(Br)c(S(=O)(=O)N2CCOCC2)c1)NCC1CCCO1 (stereo not drawn)
inactive: growth inhibition [1] -1.59% | growth inhibition [2] -5.15% | viability increase [3] -2.27% | viability [4] 100% | viability [5] 101% | inhibition [6] 3.08% | RAM network inhibition [7] 4.66%

Cc1cc(C)cc(-n2cc3c(=O)n(C)c(=O)n(C)c3c2)c1
inactive: growth inhibition [1] -6.43% | growth inhibition [2] -0.345% | viability increase [3] -1.71% | viability [4] 102% | viability [5] 103% | inhibition [6] 0.155% | RAM network inhibition [7] 2.55%

Cc1nnc(NC(=O)CSc2nnc(Cc3cccn3C)n2C)s1
inactive: growth inhibition [1] -3.1% | growth inhibition [2] 24.4% | viability increase [3] -0.3% | viability [4] 98.8% | viability [5] 104% | inhibition [6] 0.91% | RAM network inhibition [7] 1.93%

N#CC1=C(O)CCCn2c1nc1ccccc1c2=O
inactive: growth inhibition [1] -3.3% | growth inhibition [2] -18% | viability increase [3] -0.39% | viability [4] 97% | viability [5] 97% | inhibition [6] 2.41% | RAM network inhibition [7] 0.01%

Cc1c(/C=N/n2cnnc2)c2ccccc2n1C
inactive: growth inhibition [1] -2.21% | growth inhibition [2] 11.6% | viability increase [3] -1.49% | viability [4] 98.7% | viability [5] 95.3% | inhibition [6] -0.13% | RAM network inhibition [7] 4.77%

O=C1c2ccccc2CCC1C(O)c1ccccn1 (stereo not drawn)
inactive: growth inhibition [1] -8.87% | growth inhibition [2] -15.8% | viability increase [3] -3.89% | viability [4] 95.5% | viability [5] 99.2% | inhibition [6] 2.49% | RAM network inhibition [7] 1.24%

CC(=O)c1c(N2CCN(c3ccccc3)CC2)nc(=S)n(-c2ccccc2)c1C
inactive: growth inhibition [1] 3.6% | growth inhibition [2] 15.2% | viability increase [3] -3.16% | viability [4] 92.9% | viability [5] 99.9% | inhibition [6] 0.91% | RAM network inhibition [7] 6.47%

COc1ccc(C(=O)CCC(=O)N2CCN(c3ccc(N4CCOCC4)nn3)CC2)cc1
inactive: growth inhibition [1] 4.94% | growth inhibition [2] -0.495% | viability increase [3] -2.69% | viability [4] 102% | viability [5] 93.8% | inhibition [6] 1.65% | RAM network inhibition [7] 2.53%

O=C1CCCCC(=O)N(c2ccccc2)c2ccccc21
inactive: growth inhibition [1] -9.64% | growth inhibition [2] -15% | viability increase [3] -3.3% | viability [4] 95.9% | viability [5] 95.6% | inhibition [6] 1.74% | RAM network inhibition [7] 5.34%

O=C(c1ccco1)c1cn[nH]c1-c1ccc(Cl)cc1O
inactive: growth inhibition [1] -6.04% | growth inhibition [2] -8.45% | viability increase [3] -2.19% | viability [4] 95.6% | viability [5] 83.4% | inhibition [6] 1.42% | RAM network inhibition [7] 0.57%

O=C(CCS(=O)(=O)c1cccc2nonc12)NCCc1ccccc1
inactive: growth inhibition [1] -9.93% | growth inhibition [2] -23.2% | viability increase [3] -3.1% | viability [4] 103% | viability [5] 99.1% | inhibition [6] 4.24% | RAM network inhibition [7] 5.03%

COCCn1c(C)cc(C(=O)CSc2nnc3ccccn23)c1C
inactive: growth inhibition [1] 8.47% | growth inhibition [2] 3.52% | viability increase [3] -1.95% | viability [4] 98.8% | viability [5] 91.7% | inhibition [6] 0.76% | RAM network inhibition [7] 2.51%

Cc1c(C(=O)NCc2cccnc2)sc2nc(-c3ccccc3)cn12
inactive: growth inhibition [1] -4.69% | growth inhibition [2] 8.62% | viability increase [3] 0.16% | viability [4] 101% | viability [5] 89.5% | inhibition [6] 2.61% | RAM network inhibition [7] 7.67%

CCN1CCN(c2ncnc3c2sc2nc(N4CCOCC4)c4c(c23)CCC4)CC1
inactive: growth inhibition [1] -5.5% | growth inhibition [2] -14.1% | viability increase [3] -4.51% | viability [4] 85.1% | viability [5] 86.3% | inhibition [6] 0.195% | RAM network inhibition [7] 5.27%

Nc1nc(SCc2ccc(Cl)cc2)ns1
inactive: growth inhibition [1] 10.4% | growth inhibition [2] 7.05% | viability increase [3] 1.03% | viability [4] 98.4% | viability [5] 89.2% | inhibition [6] 0.695% | RAM network inhibition [7] 0.78%
